# Screening data: PubChem, several laboratories
# Compounds with a hit are over-represented: about 2.7% of the library has one in this group of screens.
# NadD block: blocks S. aureus nicotinate mononucleotide adenylyltransferase; AID 602399; actives 0.78% (n = 360,000); purified NadD enzyme, colorimetric absorbance read-out; inhibition, % at 20 µM; in the data active = inhibition above about 26%
# Rpn11 inh: Rpn11 (human) deubiquitinase inhibition. O00487. human 26S proteasome, Ub4-pepOG fluorescence polarization; 20S core pre-blocked with epoxomicin. inhibition, % at 20 µM. actives 0.59% (n = 360,000). AID 588493;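 active = inhibition at 20 µM, scaled to each plate's controls, above about 33%, limit read from the data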
# Target sequence (O00487 whole entry, looked up): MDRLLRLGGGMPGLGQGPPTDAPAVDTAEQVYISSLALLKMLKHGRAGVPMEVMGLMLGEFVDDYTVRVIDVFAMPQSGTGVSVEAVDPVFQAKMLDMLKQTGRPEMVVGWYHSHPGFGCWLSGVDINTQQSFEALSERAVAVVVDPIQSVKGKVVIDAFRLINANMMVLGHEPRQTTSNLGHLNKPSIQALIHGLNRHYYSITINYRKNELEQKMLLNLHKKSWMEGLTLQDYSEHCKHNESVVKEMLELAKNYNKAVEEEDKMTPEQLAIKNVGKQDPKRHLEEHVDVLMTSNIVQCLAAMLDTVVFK
# TPT1 inhibitor: inhibitors of Candida albicans tRNA 2'-phosphotransferase TPT1; recombinant caTPT1, FP RNA substrate dephosphorylation; inhibition, % at 5 µM; actives 0.81% (n = 300,000); AID 1962;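 active = inhibition above the mean of all tested compounds plus 3 SD, set per screening campaign, cut at about 24% in these data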;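 note: plate controls were DMSO alone for no effect and ferristatin control at 100 nM for full effect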
# PP1 inh: counter-screen for PP5 inhibitors: inhibitors of human PP1-alpha. inhibition, % at 6.7 µM. actives 0.9% (n = 320,000). purified PP1alpha, OMFP fluorescence. AID 2235. P62136;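 active = inhibition above the mean inhibition of all tested compounds plus 3 SD, computed separately for each screening campaign, cut at about 15% in these data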
# HNF4A DNA FP: change in binding of human HNF4 alpha to DNA; HNF4a-FITC DNA binding, fluorescence polarization, 1 h; actives 0.3% (n = 360,000); activity change, % at 10 µM; in the data active = activity change above about 30%, passing the limit was not always enough
# CSN inh: inhibitors of human CSN-mediated cullin deneddylation | Q92905 | actives 0.38% (n = 360,000) | Purified CSN, SCF-Nedd8-OG deneddylation, fluorescence polarization | inhibition, % at 12.5 µM;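 active = pattern-corrected inhibition above about 35%, with an unprinted fluorescence ratio check between 0.5 and 1.5, limit read from the data, passing the limit was not always enough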;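 note: 0% = enzyme with substrate and 100% = substrate without enzyme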
#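 Assay system: purified human Csn5 enzyme expressed in HEK293T cells; Input: 0.24 nM Csn5 enzyme, final concentration; Reagent: 10 nM SCFSkp2-Nedd8OG; Compound dosing: 12.5 µM single point; Times: reaction 90 min, room temperature; Technique: fluorescence polarization readout.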
# Rpn11 confirm: confirmation of human proteasome Rpn11 inhibitors; AID 602318; inhibition, % at 20 µM; purified human 26S proteasome, Ub4-pepOG fluorescence polarization; proteasome pretreated with epoxomicin; shares compounds with Rpn11 inh; actives 29% (n = 1,900)
# MMP-2 inh: counter-screen for RPN11 inhibitors: inhibition of human MMP-2; shares compounds with Rpn11 inh; recombinant MMP-2, FRET peptide cleavage fluorescence; inhibition, % at 20 µM; actives 4% (n = 1,900);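 note: human MMP-2 activated beforehand with APMA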
# Thrombin FP: thrombin (bovine) inhibition counter-screen | shares compounds with Rpn11 inh | bovine thrombin cleavage of Ub4-pepOG, fluorescence polarization | inhibition, % at 20 µM | actives 13% (n = 1,900);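 active = mean inhibition at least 40% at 20 µM, or signal 3 deviations below plate average, so some actives read negative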;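 note: plate controls were thrombin with DMSO for no effect and buffer wells lacking thrombin for full effect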
# The depositor's hits bear a star; x = not tested or not shown; + = active, no number. Cut-off read from the data, not from the text of the source, unless noted: active = inhibition above about 40%; inactive = the rest.
SMILES,NadD block,Rpn11 inh,TPT1 inhibitor,PP1 inh,HNF4A DNA FP,CSN inh,Rpn11 confirm,MMP-2 inh,Thrombin FP
CC(C)NC(=O)C1(C)CCN1Cc1ccc(C(F)(F)F)cc1 (centres undefined),-2.3,-1.9,x,x,3.6,-1.8,x,x,x
O=C(CCN1C(=O)/C(=C/c2ccc(Cl)cc2)SC1=S)Nc1cccnc1,17.3,-4.8,-1.0,-1.5,-6.1,-2.2,x,x,x
COc1ccc(NC(=O)Nc2nnc(Cc3ccc(F)cc3)s2)cc1,-7.7,59.3*,x,x,16.1,14.9,26.6,2.1,26.6
CC1CCCCN1C(=O)C(=O)c1cn(CC(=O)N2CCCCCC2)c2ccccc12 (centres undefined),0.4,-2.8,-10.8,-2.6,0.1,2.9,x,x,x
COc1cc(C(=O)N/N=C/c2sc(=O)n(-c3ccccc3)c2Cl)cc(OC)c1OC,4.9,21.6,7.8,-1.1,10.6,1.9,x,x,x
CC(=O)Oc1ccc(CCC(C)OC(C)=O)cc1 (centres undefined),-4.9,57.5*,-2.0,-1.7,0.5,4.5,-14.4,-0.4,-11.7
CCCCNC(=O)C(CC)(ONc1ccccc1C(F)(F)F)c1ccccc1 (centres undefined),1.2,1.7,x,1.0,3.2,-6.5,x,x,x
Cc1nnc(-c2cccc(Br)c2)c2cn(-c3ccccc3Cl)nc12,8.8,76.4*,-1.5,2.9,32.5,15.3,25.6,-7.5,25.8
COc1cccc(C2C(C#N)=C(N)OC(C(C)(C)C)=C2C#N)c1 (centres undefined),-3.7,-4.9,-4.1,-1.6,0.4,-1.6,x,x,x
CCOC(=O)C1=C(C)Nc2nnnn2C1c1cccc(OC)c1OC (centres undefined),-2.0,+,-0.5,-0.7,18.7,0.6,0.1,-34.2,-8.6
CCN(CC)Cc1c(C(=O)N/N=C/c2ccncc2)nnn1-c1nonc1N,-4.7,+,-3.8,-5.9,50.0*,2.3,-9.0,8.0,-3.8
Cc1onc(-c2ccccc2)c1C(=O)NC(=S)Nc1sc2c(c1C#N)CCCC2,20.0,-8.5,3.3,0.8,4.0,4.6,x,x,x
COc1ccc(C2CC(c3cccc([N+](=O)[O-])c3)=NN2/C(C)=C/C(C)=O)cc1 (centres undefined),-1.3,90.1*,x,x,87.1*,57.0*,142.4*,-4.4,150.5*
CCOc1ccc(C(=O)N/N=C/c2cc(Cl)ccc2[N+](=O)[O-])cc1,3.8,58.7*,1.5,0.0,2.5,24.4,41.4*,-120.8,10.6
CCC1Oc2ccc(C)cc2N(CC(=O)NCCN2CCOCC2)C1=O (centres undefined),-2.3,-0.2,2.2,-2.4,-0.5,-0.8,x,x,x
O=C(CCN1C(=O)/C(=C/C=C/c2ccccc2)SC1=S)Nc1ccccn1,37.0*,37.7*,19.9,1.1,18.3,11.1,-2.2,-9.8,-34.1
N#Cc1cnc(SCC(=O)NNC(=O)COc2cccc3ccccc23)nc1N,4.5,45.4*,51.2*,0.0,13.1,1.3,9.3,2.4,-0.4
COc1cc(/C=C2\CCc3c2nc2ccccc2c3C(=O)O)cc(OC)c1OC,12.3,-19.4,0.1,0.7,-48.1,51.6,x,x,x
COc1ncccc1C(=O)N1CCCC(C(=O)Nc2cccc(-c3ccc(F)cc3)c2)C1 (centres undefined),-6.4,1.3,x,x,-2.3,1.4,x,x,x
CC1CCCCN1CCNC(=O)c1ccc2c(=O)n(Cc3ccc(Cl)cc3)c(=S)[nH]c2c1 (centres undefined),14.0,17.0,3.1,3.1,9.9,2.8,x,x,x
O=C(Cn1cc(/C=N/NC(=O)c2ccccc2Br)c2ccccc21)Nc1ccc(F)cc1,11.8,5.7,-0.4,2.4,-0.4,-1.7,x,x,x
CCCCNC(=O)COC(=O)c1c2c(nc3ccccc13)/C(=C/c1cccs1)CC2,18.6,41.4*,21.1,11.7,21.7,6.9,5.3,-57.7,-0.7
O=C(Nc1cccc(-c2nc3ncccc3o2)c1)c1cc2ccccc2o1,-2.0,3.1,-2.0,2.7,-8.9,-1.2,x,x,x
